Activity calls are given as the source filed them.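 The calls were made as follows, unless noted: active = GFP response above 150% of the DMSO level; inconclusive = fewer than 70 events counted for a yeast strain; inactive = the rest.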
Assays:
[1] = RPL19A-GFP modulators, yeast TOR pathway, confirmation, cell-based, S. cerevisiae, flow cytometry, cherry picks, mother/daughter gates (AID 2270;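 active = GFP response below 50% of the DMSO control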); details: S. cerevisiae RPL19A-GFP strain, 3 h, at 10 µM, stronger effect = lower value, 100 = same GFP as DMSO wells
[2] = LAP4-GFP expression modulators in yeast, confirmation, cell-based, cherry picks, flow cytometry, mother/daughter gates (AID 2271;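 active = GFP response above 150% of the DMSO control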;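 also: ratio of sample to DMSO plate mean so 100% equals DMSO level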); details: S. cerevisiae LAP4-GFP strain, 3 h, at 10 µM, stronger effect = higher value, 100 means same as DMSO control
Outline: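 System: GFP-fusion yeast strain; Incubation: compound exposure 3 h at 30 °C, end-over-end rotation; Measured by: GFP by flow cytometry; Read-out: median GFP fluorescence as percent of plate-mean DMSO wells; Medium: synthetic complete (SC) yeast growth medium; Compound: single test-compound dose, 10 µM final; Benchmarks: DMSO-only negative wells, rapamycin 400 ng/mL positive wells.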

[3] = modulators of MEP2-GFP levels in yeast, confirmation, S. cerevisiae, flow cytometry GFP, cherry picks (AID 2272;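 active = GFP response above 150% of the DMSO control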;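 also: ratio of well signal to plate DMSO mean so 100% equals DMSO level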); details: S. cerevisiae MEP2-GFP strain, 3 h, at 10 µM, stronger effect = higher value
[4] = AGP1-GFP expression modulators, hit retest, confirmation, cell-based, flow cytometry, S. cerevisiae, cherry picks (AID 2273);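 also: median GFP channel fluorescence over the whole cell population gate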; details: S. cerevisiae AGP1-GFP strain, 3 h, at 10 µM
[5] = modulators of CIT2-GFP expression in yeast, confirmation, S. cerevisiae, GFP fusion, cherry picks, mother/daughter gates (AID 2274); details: S. cerevisiae CIT2-GFP strain, flow cytometry, 3 h, at 10 µM, stronger effect = higher value
[6] = measured here: daughter cell gate
[7] = measured here: mother cell gate
[8] = measured here: daughter cell gate response
[9] = measured here: mother cell gate response

Row | SMILES | GFP response vs DMSO [1] | GFP response vs DMSO [1, 6] [%] | GFP response vs DMSO [1, 7] [%] | GFP response relative to DMSO [2] | GFP response relative to DMSO [2, 8] [%] | GFP response relative to DMSO [2, 9] [%] | GFP response vs DMSO [3] | GFP response, % of DMSO [4] | GFP response, % of DMSO [5] | GFP response, % of DMSO [5, 6] [%] | GFP response, % of DMSO [5, 7] [%]
1 | Cn1cnnc1SCC(=O)Nc1nc(-c2ccc(F)cc2)cs1 | 100% (inactive) | 99.1 | 101 | 97% (inactive) | 95.9 | 97.3 | 103% (inactive) | 99.4% (inactive) | 102% (inactive) | 103 | 102
2 | Cc1sc(NC(=O)c2ccco2)nc1-c1ccccc1 | 93.8% (inactive) | 92.2 | 93.6 | 111% (inactive) | 105 | 113 | 102% (inactive) | 89.5% (inactive) | 102% (inactive) | 98.1 | 101
3 | CN(C(=O)c1ccccc1Cl)c1ccccc1 | 100% (inactive) | 100 | 98.8 | 94.1% (inactive) | 96 | 93.4 | 97.2% (inactive) | 103% (inactive) | 101% (inactive) | 103 | 102
4 | COc1ccc(/C=N/Nc2nnc(C)n2N)cc1OC(C)=O | 99.5% (inactive) | 100 | 99 | 94.2% (inactive) | 96.5 | 92.6 | 104% (inactive) | 102% (inactive) | 104% (inactive) | 104 | 103
5 | O=C(O)c1ccc(SCc2cnc(Cl)s2)cc1 | 104% (inactive) | 96.7 | 103 | 116% (inactive) | 99 | 112 | 110% (inactive) | 114% (inactive) | 108% (inactive) | 101 | 104
6 | O=C1C(Cl)=C(N2CCN(Cc3ccccc3)CC2)C(=O)N1Cc1ccccc1 | 97% (inactive) | 98.1 | 98 | 99.5% (inactive) | 101 | 98.4 | 94.7% (inactive) | 102% (inactive) | 100% (inactive) | 101 | 99.3
7 | O=C1c2cccc3cccc(c23)C(=O)N1c1cccnc1 | 100% (inactive) | 102 | 101 | 85% (inactive) | 86.4 | 85.5 | 98.3% (inactive) | 98.7% (inactive) | 99.7% (inactive) | 105 | 98.5
8 | O=C(/C=C/c1ccc(-c2ccccc2[N+](=O)[O-])o1)c1ccc(Br)cc1 | 96.4% (inactive) | 97.6 | 96.7 | 121% (inactive) | 118 | 126 | 105% (inactive) | 94.1% (inactive) | 101% (inactive) | 105 | 99.7
9 | Cc1ccc(/C=C/C(=O)c2ccccc2)cc1 | 97.4% (inactive) | 96.7 | 98.3 | 100% (inactive) | 102 | 99.5 | 99.5% (inactive) | 102% (inactive) | 102% (inactive) | 100 | 99.1
10 | O=C1C2C3C=CC(CO)(O3)C2C(=O)N1c1ccc(-c2ccccc2)cc1 (stereo unspecified) | 109% (inactive) | 103 | 94.9 | 334% (active) | 156 | 304 | 103% (inactive) | 97.8% (inactive) | 91.5% (inactive) | 97.4 | 82.1
11 | Cc1ccccc1C(=O)Nc1cccc(N)c1 | 99% (inactive) | 98.6 | 98.6 | 93.1% (inactive) | 94.2 | 94.1 | 101% (inactive) | 105% (inactive) | 97.3% (inactive) | 95.6 | 96.8
12 | Cc1ccc(NC(=S)N(CCCN2CCOCC2)Cc2cccs2)c(C)c1 | 97.6% (inactive) | 97.8 | 97.9 | 102% (inactive) | 104 | 101 | 99.5% (inactive) | 96% (inactive) | 99.3% (inactive) | 100 | 98
13 | O=C(O)c1ccc2c3c(ncnc13)-c1ccccc1C2=O | 113% (inactive) | 95.3 | 107 | 135% (inactive) | 130 | 134 | 135% (inactive) | 105% (inactive) | 123% (inactive) | 105 | 117
14 | COc1cc(/C=C2/C(=O)ON=C2c2ccccc2)ccc1O | 105% (inactive) | 108 | 100 | 105% (inactive) | 108 | 102 | 121% (inactive) | 107% (inactive) | 125% (inactive) | 132 | 112
15 | COc1ccccc1NC(=O)c1ccc(N)cc1 | 98% (inactive) | 98 | 98.1 | 100% (inactive) | 102 | 100 | 99.5% (inactive) | 98.7% (inactive) | 102% (inactive) | 104 | 101
16 | CCc1ccc2c(c1)C1(NN=C(c3ccccc3)S1)C(=O)N2 (stereo unspecified) | 101% (inactive) | 99.1 | 97.7 | 133% (inactive) | 125 | 140 | 114% (inactive) | 102% (inactive) | 94.4% (inactive) | 99.2 | 89.5
17 | Cc1ccc(NN2C(=O)C=C(c3ccc(Cl)cc3)C2=O)cc1 | 83.9% (inactive) | 87.1 | 74.3 | 289% (active) | 117 | 280 | 111% (inactive) | 91.3% (inactive) | 96.9% (inactive) | 91.7 | 83.1
18 | CC(C)c1ccc(C2C3CSCC=C3C(C#N)=C(N)C2(C#N)C#N)cc1 (stereo unspecified) | 97.2% (inactive) | 97.8 | 95.3 | 111% (inactive) | 108 | 115 | 101% (inactive) | 105% (inactive) | 99.7% (inactive) | 100 | 97.7
19 | O=S(=O)(c1ccc(-c2ccccc2)cc1)N1CCOCC1 | 96.7% (inactive) | 96.1 | 94.8 | 97.7% (inactive) | 97.5 | 97.4 | 103% (inactive) | 99.5% (inactive) | 95.8% (inactive) | 95.8 | 93.8
20 | CCOC(=O)c1sc(NC(=O)c2ccc3ncsc3c2)nc1C | 98% (inactive) | 95 | 94.8 | 95.3% (inactive) | 96 | 93.4 | 110% (inactive) | 96.4% (inactive) | 98.6% (inactive) | 95.8 | 93.8
21 | O=C(N/N=C/c1ccc(OCCCF)cc1)c1cc(OCC(F)(F)F)ccc1OCC(F)(F)F | 98% (inactive) | 100 | 98.2 | 97.4% (inactive) | 98.7 | 101 | 102% (inactive) | 97.2% (inactive) | 95.2% (inactive) | 94.8 | 97.7
22 | Cc1cccc(NC(=O)CCCN2C(=O)c3cccc4cccc(c34)C2=O)c1 | 101% (inactive) | 96.9 | 100 | 94.4% (inactive) | 95.9 | 94.1 | 99% (inactive) | 98.8% (inactive) | 98.8% (inactive) | 97.4 | 99.3
23 | Nc1cccc(C(=O)Nc2ccccc2Cl)c1 | 99.8% (inactive) | 99.1 | 98.9 | 97.9% (inactive) | 97.6 | 98.3 | 100% (inactive) | 93.5% (inactive) | 103% (inactive) | 103 | 101
24 | COc1cc(NC(=O)c2ccc(C)cc2C)ccc1NC(=O)c1cc2ccccc2o1 | 97.1% (inactive) | 95.9 | 94.4 | 97.7% (inactive) | 97.5 | 95.4 | 106% (inactive) | 105% (inactive) | 97.2% (inactive) | 101 | 97.1
25 | COc1cccc(C(=O)C(C#N)=C(SC)SC)c1 | 108% (inactive) | 102 | 106 | 123% (inactive) | 108 | 126 | 97.8% (inactive) | 95.7% (inactive) | 80.8% (inactive) | 80.1 | 79.4
26 | CCOc1cc(C(=S)N2CCCCC2)ccc1OS(=O)(=O)c1ccc(Cl)cc1 | 96.5% (inactive) | 96.1 | 96.5 | 102% (inactive) | 101 | 105 | 103% (inactive) | 105% (inactive) | 100% (inactive) | 99.3 | 98.2

— PubChem BioAssay
